Source: ChEMBL document CHEMBL1649117, “GRL-02031, a novel nonpeptidic protease inhibitor (PI) containing a stereochemically defined fused cyclopentanyltetrahydrofuran potent against multi-PI-resistant human immunodeficiency virus type 1 in vitro” (Antimicrob Agents Chemother, 2009)

Legend:
[1] = Selectivity index, ratio of CC50 for human MT2 cells to EC50 for HIV1 LAI; assay type: toxicity, cell-based; conditions: read-out: Selectivity Index
[2] = Cytotoxicity against human MT2 cells by MTT assay; assay type: cell-based
[3] = system: Human immunodeficiency virus 1; assay: Antiviral activity against HIV1 ERS104pre infected in human PHA-PBC assessed as inhibition of p24 Gag protein production by ELISA; assay type: functional, organism-based; conditions: Human immunodeficiency virus 1, ERS104pre
Procedure, shortened: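 Phytohemagglutinin-stimulated PBMs (10^6/ml) infected with 50 TCID50s of each primary isolate, cultured with or without drug in 10-fold serial dilutions. On day 7, supernatant p24 Gag was measured by automated chemiluminescent enzyme immunoassay. Triplicate.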

[4] = system: Human immunodeficiency virus 1; assay: Antiviral activity against HIV1 B harboring L10I/I15V/E35D/N37E/K45R/I54V/L63P/A71V/V82T/L90M/I93L/C95F in protease encoding region infected in human PHA-PBC assessed as inhibition of p24 Gag protein production by ELISA; assay type: functional, organism-based; conditions: Human immunodeficiency virus 1, B
Procedure, shortened: (§1)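 Phytohemagglutinin-stimulated PBMs (10^6/ml) infected with 50 TCID50s of each primary isolate, cultured with or without drug in 10-fold serial dilutions. On day 7, supernatant p24 Gag was measured by automated chemiluminescent enzyme immunoassay. […] Triplicate.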

[5] = system: Human immunodeficiency virus 1; assay: Antiviral activity against HIV1 G harboring L10I/V11I/T12E/I15V/L19I/R41K/M46L/L63P/A71T/V82A/L90M in protease encoding region infected in human PHA-PBC assessed as inhibition of p24 Gag protein production by ELISA; assay type: functional, organism-based; conditions: Human immunodeficiency virus 1, G; procedure, shortened: as §1
[6] = system: Human immunodeficiency virus 1; assay: Ratio of EC50 for HIV1 B harboring L10I/I15V/E35D/N37E/K45R/I54V/L63P/A71V/V82T/L90M/I93L/C95F in protease encoding region to EC50 for HIV1 ERS104pre; assay type: functional
[7] = system: Human immunodeficiency virus 1; assay: Ratio of EC50 for HIV1 G harboring L10I/V11I/T12E/I15V/L19I/R41K/M46L/L63P/A71T/V82A/L90M in protease encoding region to EC50 for HIV1 ERS104pre; assay type: functional
[8] = system: Human immunodeficiency virus 1; assay: Antiviral activity against HIV1 NL4-3 infected in human MT4 cells assessed as inhibition of p24 gag protein production by ELISA; assay type: functional, organism-based; conditions: Human immunodeficiency virus 1, NL4-3, MT4
Procedure, shortened: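 MT-4 cells (10^5/ml) were infected with 100 TCID50s of HIV-1 and cultured at 37°C with or without various drug concentrations. On day 7, supernatant p24 Gag was measured by automated chemiluminescent enzyme immunoassay. […] Assays were run in triplicate.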

[9] = system: Human immunodeficiency virus 1; assay: Antiviral activity against HIV1 NL4-3 harboring L10I/G48V/I54V/L90M amino acid substitution in protease encoding region infected in human MT4 cells assessed as inhibition of p24 Gag protein production selected at 5 uM of saquinavir by ELISA; assay type: functional, organism-based; conditions: Human immunodeficiency virus 1, NL4-3, MT4
Procedure, shortened: (§2)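 HIV-1NL4-3 (500 TCID50s) was passaged in MT-4 cells, starting at 0.01–0.03 µM PI and raising the drug generally two- to threefold as virus propagated. Cell-free passage used day-7 supernatants. Variants were then tested in MT-4 cells (10^5/ml) with 100 TCID50s, with or without drug, at 37°C. Day-7 p24 Gag was read by chemiluminescent immunoassay; EC50 vs drug-free control; triplicate.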

[10] = system: Human immunodeficiency virus 1; assay: Antiviral activity against HIV1 NL4-3 harboring M46I/V82F/I84V amino acid substitution in protease encoding region infected in human MT4 cells assessed as inhibition of p24 Gag protein production selected at 5 uM of ritonavir by ELISA; assay type: functional, organism-based; conditions: Human immunodeficiency virus 1, NL4-3, MT4; procedure, shortened: as §2
[11] = system: Human immunodeficiency virus 1; assay: Antiviral activity against HIV1 NL4-3 harboring L10F/M46I/I54V/V82A amino acid substitution in protease encoding region infected in human MT4 cells assessed as inhibition of p24 Gag protein production selected at 1 uM of Lopinavir by ELISA; assay type: functional, organism-based; conditions: Human immunodeficiency virus 1, NL4-3, MT4
Procedure, shortened: (§3)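 Cell-free passage used day-7 supernatants. Variants were then tested in MT-4 cells (10^5/ml) with 100 TCID50s, with or without drug, at 37°C. Day-7 p24 Gag was read by chemiluminescent immunoassay; EC50 vs drug-free control; triplicate.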

[12] = system: Human immunodeficiency virus 1; assay: Antiviral activity against HIV1 NL4-3 harboring L23I/K43I/M46I/I50L/G51A/A71V amino acid substitution in protease encoding region infected in human MT4 cells assessed as inhibition of p24 Gag protein production selected at 1 uM of atazanavir by ELISA; assay type: functional, organism-based; conditions: Human immunodeficiency virus 1, NL4-3, MT4; procedure, shortened: as §2
[13] = system: Human immunodeficiency virus 1; assay: Antiviral activity against HIV1 NL4-3 harboring L10F/L33F/M46I/I47V/Q58E/V82I/I84V/I85V amino acid substitution in protease encoding region infected in human MT4 cells assessed as inhibition of p24 Gag protein production selected at 5 uM of GRL-02031 by ELISA; assay type: functional, organism-based; conditions: Human immunodeficiency virus 1, NL4-3, MT4; procedure, shortened: as §3
[14] = system: Human immunodeficiency virus 1; assay: Ratio of EC50 for HIV1 NL4-3 harboring L10I/G48V/I54V/L90M amino acid substitution in protease encoding region to EC50 for HIV1 NL4-3; assay type: functional
Procedure, shortened: (§4)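 MT-4 cells (10^5/ml) infected with 100 TCID50s of PI-selected HIV-1NL4-3 variants or the parental strain, with or without serial drug concentrations, at 37°C. Day 7 supernatant p24 Gag measured by chemiluminescent enzyme immunoassay. […] Triplicate. Ratio is variant EC50 over wild-type EC50.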

[15] = system: Human immunodeficiency virus 1; assay: Ratio of EC50 for HIV1 NL4-3 harboring L10F/L24I/M46I/L63P/A71V/G73S/V82T amino acid substitution in protease encoding region to EC50 for HIV1 NL4-3; assay type: functional; procedure, shortened: as §4
[16] = system: Human immunodeficiency virus 1; assay: Ratio of EC50 for HIV1 NL4-3 harboring L10F/D30N/K45I/A71V/T74S amino acid substitution in protease encoding region to EC50 for HIV1 NL4-3; assay type: functional
[17] = system: Human immunodeficiency virus 1; assay: Ratio of EC50 for HIV1 NL4-3 harboring M46I/V82F/I84V amino acid substitution in protease encoding region to EC50 for HIV1 NL4-3; assay type: functional; procedure, shortened: as §4
[18] = system: Human immunodeficiency virus 1; assay: Ratio of EC50 for HIV1 NL4-3 harboring L10F/M46I/I54V/V82A amino acid substitution in protease encoding region to EC50 for HIV1 NL4-3; assay type: functional; procedure, shortened: as §4
[19] = system: Human immunodeficiency virus 1; assay: Antiviral activity against HIV1 MM harboring L10I/K43T/M46L/I54V/L63P/A71V/V82A/L90M/Q92K in protease encoding region infected in human PHA-PBC assessed as inhibition of p24 Gag protein production by ELISA; assay type: functional, organism-based; conditions: Human immunodeficiency virus 1, MM; procedure, shortened: as §1
[20] = system: Human immunodeficiency virus 1; assay: Antiviral activity against HIV1 C harboring L10I/I15V/K20R/L24I/M36I/M46L/I54V/I62V/L63P/K70Q/V82A/L89M in protease encoding region infected in human PHA-PBC assessed as inhibition of p24 Gag protein production by ELISA; assay type: functional, organism-based; conditions: Human immunodeficiency virus 1, C; procedure, shortened: as §1
[21] = system: Human immunodeficiency virus 1; assay: Antiviral activity against HIV1 TM harboring L10I/K14R/R41K/M46L/I54V/L63P/A71V/V82A/L90M/I93L in protease encoding region infected in human PHA-PBC assessed as inhibition of p24 Gag protein production by ELISA; assay type: functional, organism-based; conditions: Human immunodeficiency virus 1, TM; procedure, shortened: as §1

Row | Structure (SMILES) | selectivity ratio [1] | CC50 [2] | EC50 [3] | EC50 [4] | EC50 [5] | Ratio EC50 [6] | Ratio EC50 [7] | EC50 [8] | EC50 [9] | EC50 [10] | EC50 [11] | EC50 [12] | EC50 [13] | Ratio EC50 [14] | Ratio EC50 [15] | Ratio EC50 [16] | Ratio EC50 [17] | Ratio EC50 [18] | EC50 [19] | EC50 [20] | other results
1 | CC(C)(C)NC(=O)[C@@H]1C[C@@H]2CCCC[C@@H]2CN1C[C@@H](O)[C@H](Cc1ccccc1)NC(=O)[C@H](CC(N)=O)NC(=O)c1ccc2ccccc2n1 | 710 | 9900 nM | 9 nM | 300 nM | 27 nM | 33 | 3 | 8 nM | > 1000 nM | 10 nM | 33 nM | 34 nM | 8 nM | >125 | 3 | 4 | 1 | 4 |  |  | 
2 | CC(C)CN(C[C@@H](O)[C@H](Cc1ccccc1)NC(=O)O[C@H]1CCOC1)S(=O)(=O)c1ccc(N)cc1 | > 3000 | > 100000 nM |  | 310 nM | 230 nM | 12 | 9 | 28 nM | 210 nM | 430 nM | 320 nM | 180 nM | 210 nM | 8 | 9 | 3 | 15 | 11 | 400 nM | 220 nM | 
3 | COc1ccc(S(=O)(=O)N(C[C@@H]2CCC(=O)N2)C[C@@H](O)[C@H](Cc2ccccc2)NC(=O)O[C@@H]2C[C@@H]3CCO[C@@H]3C2)cc1 | > 3600 | > 100000 nM | 27 nM | 29 nM | 28 nM | 1 | 1 | 23 nM | 140 nM | 77 nM | 38 nM | 33 nM | > 1000 nM | 6 | 2 | 2 | 3 | 2 | 41 nM | 27 nM | EC50 [21]: 26 nM
4 | CC(C)(C)NC(=O)[C@@H]1CN(Cc2cccnc2)CCN1C[C@@H](O)C[C@@H](Cc1ccccc1)C(=O)N[C@H]1c2ccccc2C[C@H]1O.O | 1600 |  |  | > 1000 nM | 340 nM | >48 | 16 | 14 nM | > 1000 nM | 300 nM | > 1000 nM | 330 nM | 44 nM | >71 | >71 | 19 | 21 | >71 | > 1000 nM | > 1000 nM | EC50 [21]: > 1000 nM
5 | Cc1c(O)cccc1C(=O)N[C@@H](CSc1ccccc1)[C@H](O)CN1C[C@H]2CCCC[C@H]2C[C@H]1C(=O)NC(C)(C)C |  |  | 16 nM | > 1000 nM | 230 nM | >63 | 14 |  | 320 nM | 240 nM | 510 nM | 210 nM | 11 nM | 18 | 36 | >56 | 13 | 28 | > 1000 nM | 360 nM | EC50 [21]: > 1000 nM
